# Assay outcomes deposited in PubChem BioAssay by several laboratories.
# Shown are actives, neighbours in structure and some others; about 2.9% of the full set was active somewhere.
# Jurkat tox 60K – reduces viability or proliferation of Jurkat cells. Jurkat E6.1 viability, ATP luminescence, 48 h. inhibition, % at 4 µM. 56,000 tested, 1.2% active. AID 463;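 active means inhibition above the mean inhibition of all tested compounds plus 3 SD, cut at about 28% in these data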
# MT1-MMP txn act – activates MT1-MMP transcription. activation factor at 10 µM. 86,000 tested, 0.16% active. HT1080 MT1-MMP promoter luciferase reporter, luminescence, overnight; active compounds read high;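 active means activation factor of at least 2 for MT1-MMP transcription at 10 µM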
# SF-1 act – SF-1 (human) activation; Q13285; CHO-K1 Gal4-SF-1 LBD luciferase reporter; % increase over DMSO SF-1-specific signal; activation, % at 10 µM; 65,000 tested, 1.9% active;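 active means activation above the mean activation of all tested compounds plus 3 SD, cut at about 50% in these data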
# Target sequence (Q13285 whole entry, looked up, the tested form may be a part): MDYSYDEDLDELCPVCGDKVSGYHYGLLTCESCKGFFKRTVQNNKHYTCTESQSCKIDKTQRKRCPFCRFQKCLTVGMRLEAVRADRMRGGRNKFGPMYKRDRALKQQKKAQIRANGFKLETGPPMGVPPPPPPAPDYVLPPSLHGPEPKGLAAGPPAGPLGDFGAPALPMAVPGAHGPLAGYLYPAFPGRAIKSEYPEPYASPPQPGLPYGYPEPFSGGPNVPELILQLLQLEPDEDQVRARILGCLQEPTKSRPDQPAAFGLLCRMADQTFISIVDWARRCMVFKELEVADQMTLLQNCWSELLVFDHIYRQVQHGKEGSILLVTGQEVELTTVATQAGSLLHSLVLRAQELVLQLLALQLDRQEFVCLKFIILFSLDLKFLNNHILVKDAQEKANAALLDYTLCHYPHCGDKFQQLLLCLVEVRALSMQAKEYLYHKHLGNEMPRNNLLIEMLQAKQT
#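 System: CHO-K1 cells with Gal4–hSF-1 LBD chimera plus Gal4-driven luciferase; quantity: 4,000 CHO-K1 cells per well; compound: one dose, 10 µM compound, 1% DMSO; times: 20 h compound treatment, 37 °C; measured by: SteadyLite luciferase luminescence; read-out: percent activation versus DMSO; benchmarks: DMSO and mock-transfected background; replicates: one test per compound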
# HEK293 NFkB inh – lowers PMA/ionomycin-induced NF-kB signal in HEK293 cells | inhibition, % at 3 µM | 62,000 tested, 0.21% active | HEK-293 NF-kB luciferase reporter, luminescence;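 active means inhibition above the mean of all tested compounds plus 3 SD, cut at about 40% in these data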;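 further: 0% = stimulated DMSO wells and 100% = 10 µM reference inhibitor 5653914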
#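 Reagent: PMA plus ionomycin mix as NF-kB-activating stimulus. Assay system: NF-kB luciferase reporter HEK-293 cells. Technique: luminescence from luciferase substrate reagent. Incubation: 1 h compound pre-incubation, 16 h PMA/ionomycin at 37 °C. Benchmarks: DMSO only as uninhibited control, 10 µM reference inhibitor as full inhibition. Repeats: tested once.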
# RORa activator – activates the human nuclear receptor RORA; P35398; CHO-K1 Gal4-RORA LBD luciferase reporter, luminescence; percent increase over mock-subtracted basal signal; activation, % at 10 µM; 65,000 tested, 1.5% active; AID 560;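 active means activation above the mean of all tested compounds plus 3 SD, cut at about 49% in these data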;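 further: 0% = DMSO-treated RORA cells and 100% = added signal equal to DMSO minus mock-transfected cells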
# The depositor's hits bear a star; . = no result shown.
SMILES,Jurkat tox 60K,MT1-MMP txn act,SF-1 act,HEK293 NFkB inh,RORa activator
Cc1ccc(S(=O)(=O)Nc2cccc3ncccc23)s1,31*,0.3,-91,15,-80
Cc1cc(-c2ccccc2)nc(N2CCC(C(=O)NCc3ccccc3Cl)CC2)n1,.,1.3,.,.,.
O=c1c2c3c(sc2nc2n1CCCCC2)CCCC3,7,1.7,60*,-15,106*
Cc1nc2ccccc2c(=O)n1NC(=O)c1ccccc1Cl,6,1.1,1,15,-14
CCOc1ccc(OCC)c(NC(=O)C2CCCN2S(=O)(=O)c2cccc3cccnc23)c1 (stereo not drawn),8,1,58*,5,6
O=c1c2cnn(-c3ccccc3)c2ncn1Cc1ccccc1,3,1,2,17,2
CCOC(=O)C1=C(C)N(CCCC(=O)N(Cc2ccc3c(c2)OCO3)C(C(=O)NC(C)(C)C)c2ccc3c(c2)OCO3)C(=O)NC1c1ccc(Br)cc1 (stereo not drawn),.,1.2,.,.,.
CC(=O)c1cc2c(=O)c3cc(C)ccc3oc2nc1C,-1,1.2,38,-16,58*
COC(=O)c1ccc(C(NC(=O)OCc2ccccc2)/C(I)=C/[C@@H](C)C(=O)NCCc2c[nH]c3ccccc23)cc1 (stereo partly drawn),.,1.1,.,.,.
CCOc1ccc(OCc2cccc(C(=O)O)c2)cc1,12,0,-95,97*,-94
O=c1/c(=C\c2ccc3c(c2)OCO3)sc2n1CCCN=2,5,1.1,49,-24,55*
COc1ccccc1C(=O)Nc1ccc2c(c1)OCCO2,4,1.6,76*,-36,33
Cc1ccc(-n2ncc3c2ncn2c(C)nnc32)cc1C,-11,1,21,-45,60*
COc1cccc(N2CCN(C(=O)c3[nH]c(C)c(C(C)=O)c3C)CC2)c1,91*,0.8,-9,31,47
c1ccc2c(c1)NC(c1ccncc1)n1c-2nc2ccccc21 (stereo not drawn),.,1.1,31,.,21
O=C(Nc1ccc2c(c1)OCO2)c1cccs1,1,1.4,61*,-10,26
CCOC(=O)c1c(NC(=O)c2ccc(Cl)s2)sc(C)c1C,-7,1.1,-6,-13,1
CN(C)/C=C1\C(=O)Nc2ccccc21,.,1.3,.,.,.
Nc1nnc(COc2ccccc2)s1,.,1,.,.,.
CCSc1n[nH]c(=O)[nH]c1=O,4,1.2,2,11,-8
CCC(=O)c1ccc(OCC(=O)Nc2nn3cnnc3s2)cc1,.,1,-8,8,-6
CCCN(CCC)C(=O)c1ccc2c(c1)N(Cc1ccccc1)C(=O)CS2=O (stereo not drawn),-1,1,-7,13,13
O=C(Nc1nccs1)c1ccc(Br)o1,-2,1.5,65*,-6,24
CS(=O)(=O)c1nc(-c2ccc(Br)cc2)cc(-c2ccccc2)c1C#N,.,0.9,.,.,.
CCc1nc(N)c(C#N)c(-c2ccccc2OC)c1C,-3,1.3,3,10,3
SMILES,Jurkat tox 60K,MT1-MMP txn act,SF-1 act,HEK293 NFkB inh,RORa activator
CCC/C(O)=C1\C(=O)CC(C)(C)CC1=Nc1ccc(OC)cc1OC,86*,.,1,21,7
CC(C)(C)NC(=O)c1ccc2c(c1)N(CC(=O)N1CCN(c3ccc(F)cc3)CC1)C(=O)C(C)(C)O2,1,1,11,18,13
CCOc1ccc(N(CC(=O)Nc2ccccc2C)S(=O)(=O)c2c(C)noc2C)cc1,91*,0.4,2,36,27
O=C(Nc1ccc2nc(-c3ccc(Br)o3)[nH]c2c1)c1cccs1,11,1.3,6,12,62*
CCN(CC)c1ccc2cc(C(C)=O)c(=O)oc2c1,.,1.5,.,.,.
Cc1cccc(N2CCN(C(=O)C3CCN(c4nnc(-n5cccc5)s4)CC3)CC2C)c1 (stereo not drawn),9,1.1,12,20,-3
CCCC[C@@H]1C[C@H]1C(NC(=O)c1ccc(C(F)(F)F)cc1)c1ccc(C(=O)OC)cc1 (stereo partly drawn),.,1.2,.,.,.
Cc1c(C(=O)Nc2ccncc2)oc2ccccc12,16,1.2,16,24,6
COc1ccc(Cc2noc(-c3ccc(C)cc3)n2)cc1,-6,1,4,15,0
COC(=O)c1cc(OC)c(OC)cc1NC(=O)c1c(C)noc1C,-8,.,11,2,-15
COC(=O)CSc1nc2cc(C)ccc2cc1C#N,-5,2*,100*,-41,17
COC(=O)C1=C(C)NC(C)=C(C(=O)OC)C1c1ccccc1OCc1c(C)no[n+]1[O-],-3,1.1,10,19,-5
CC(C)(C)c1csc(NC(=O)c2ccc(Cl)s2)n1,22,1.4,53*,-4,54*
CC(C)(C)n1ncc2c(=O)n(CC(=O)NCc3ccccc3Cl)cnc21,4,0.8,74*,-71,8
Oc1c(CN2CCCCC2)cc(Br)c2cccnc12,49*,0.8,-69,19,11
O=C(NCCC1=CCCCC1)c1ccc2c(=O)n3c(nc2c1)CCCCC3,3,1.7,6,-2,48
COc1ccc(-n2nnc3c(SCC(=O)N4CCN(c5ccccc5)CC4)ncnc32)cc1,-1,0.9,15,6,-6
Cn1c(NC(=O)c2cccnc2)nc2ccccc21,0,1.8,52*,-20,52*
c1ccc(-c2ccccc2-c2nc(-c3cccnc3)no2)cc1,5,1.2,0,1,-10
Brc1cccc(-c2n[nH]c(-c3ccccc3)n2)c1,-1,1.6,65*,-41,83*
O=C(NCc1ccc2c(c1)OCO2)c1cc2n(n1)C(C(F)(F)F)CC(c1ccc3c(c1)OCO3)N2 (stereo not drawn),-3,.,-12,15,-18
O=C(Cc1ccccc1)Nc1ccc(CN2CCOCC2)cc1,-1,1.2,41,9,56*
O=C(Cc1ccccc1)Nc1ccc2oc(-c3ccncc3)nc2c1,8,1.1,7,4,23
CC(C)c1cc(C(=O)Nc2ccc3c(c2)OCO3)no1,-5,0.9,29,-38,20
CC(C)c1nnc(NC(=O)c2cnccn2)s1,-14,1.4,51*,-13,32
SMILES,Jurkat tox 60K,MT1-MMP txn act,SF-1 act,HEK293 NFkB inh,RORa activator
CCCC1(C)Nc2ccccc2-c2nc3ccccc3n21 (stereo not drawn),.,1.6,.,.,.
CCc1nnc(NC(=O)CSc2nc(C)c3c(c2C#N)CCCC3)s1,.,1.2,55*,.,-9
Clc1cccc(CSC2=NCCCN2)c1,.,1.3,.,.,.
COc1ccc(N=CC2=C(O)CCCC2=O)cc1,2,1.7,52*,9,15
COc1ccc2oc(=O)c(C(C)=O)cc2c1,.,1.1,.,.,.
Cc1c(/C(O)=C2/C(=O)C(=O)N(CCN3CCOCC3)C2c2cccs2)cnn1-c1ccccc1 (stereo not drawn),2,1.2,12,1,6
CCCCc1cc(O)c(CCCC)c(O)c1,2,1.2,35,-5,50*
CCn1c(SCC(=O)O)nnc1C1CCCCC1,-2,1.1,14,11,-4
